Results from ChEMBL document CHEMBL1833887, “Synthesis and evaluation of 7-substituted 4-aminoquinoline analogues for antimalarial activity” (J Med Chem, 2011).
Values after ≈ are worked out from the molar mass of the structure shown.

Tests used:
Plasmodium falciparum [1] = test: Antimalarial activity against chloroquine-resistant Plasmodium falciparum K1 infected in human erythrocytes assessed as reduction in parasitemia after 72 hrs by spectrophotometry; type: functional, organism-based; conditions: K1, 72 h
HepG2 = test: Cytotoxicity against human HepG2 cells assessed as intracellular ATP level after 72 hrs by Celltiter-Glo luminescent assay; type: cell-based; conditions: HepG2, 72 h
Plasmodium falciparum [2] = test: Ratio of EC50 for chloroquine-resistant Plasmodium falciparum K1 infected in human erythrocytes to EC50 for chloroquine-sensitive Plasmodium falciparum 3D7 infected in human erythrocytes; type: functional
[3] = Solubility of the compound at pH 7.4 after 18 hrs by UV spectroscopic analysis; type: physicochemical; conditions: buffer
Procedure, shortened: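 Kinetic solubility. A 10 mM stock is diluted 1:100 into PBS pH 7.4 and incubated 18 h at room temperature, then filtered; the filtrate is mixed 1:1 with 1-propanol. UV spectrum (250–500 nm) compared by AUC with a 1-propanol/PBS reference. Single experiment in triplicate.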

[4] = Permeability of the compound at pH 7.4 after 30 mins by PAMPA; type: ADME; conditions: read-out: permeability
Procedure, shortened: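 PAMPA at pH 7.4. A 10 mM DMSO stock is diluted into system solution buffer; its UV spectrum serves as reference. Membrane painted with GIT lipid, acceptor chamber holds acceptor solution buffer. Sandwich stirred for 30 min, aqueous boundary layer set to 40. Donor and acceptor UV spectra read at 250–500 nm. Permeability coefficient from the AUCs of reference, donor and acceptor. Single experiment in triplicate.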

[5] = Dissociation constant, pKa of the compound; type: physicochemical
[6] = Ratio of EC50 for human HepG2 cells to EC50 for Plasmodium falciparum 3D7 infected in human erythrocytes
[7] = Ratio of EC50 for human HepG2 cells to EC50 for Plasmodium falciparum K1 infected in human erythrocytes
Plasmodium falciparum [8] = test: Antimalarial activity against chloroquine-sensitive Plasmodium falciparum 3D7 infected in human erythrocytes assessed as reduction in parasitemia after 72 hrs by spectrophotometry; type: functional, organism-based; conditions: 3D7, 72 h

SMILES | EC50 (Plasmodium falciparum [1]) | EC50 (HepG2) | Ratio EC50 (Plasmodium falciparum [2]) | solubility at 18 h [3] | Papp at 0.5 h [4] | pKa [5] | Ratio EC50 [6] | Ratio EC50 [7] | EC50 (Plasmodium falciparum [8])
COc1cccc(CNCCCNc2ccnc3cc(Oc4ccc(C(C)(C)C)cc4)ccc23)c1O | 0.249 µM | 1.5 µM | 4.6 | 14.5 µM (≈ 7.04 µg/mL) | 317 ×10⁻⁶ cm/s | 9.28 | 28 | 6 | 0.054 µM
COc1ccc(F)cc1CNCCCNc1ccnc2cc(CC3CCCCC3)ccc12 | 0.687 µM | 1.83 µM | 5 | 4.2 µM (≈ 1.83 µg/mL) | 23 ×10⁻⁶ cm/s | 9.47 | 13.3 | 2.7 | 0.138 µM
COc1ccc(F)cc1CNCCCNc1ccnc2cc(Cc3cccc(C(F)(F)F)c3)ccc12 | 0.323 µM | 0.44 µM | 8.1 | 4.2 µM (≈ 2.09 µg/mL) | 23 ×10⁻⁶ cm/s | 9.47 | 11 | 1.3 | 0.04 µM
c1ccc2c(-c3ccc4c(NCCCNCc5ccc6c(c5)OCO6)ccnc4c3)cccc2c1 | 0.538 µM | 6.57 µM | 0.9 | 32 µM (≈ 14.8 µg/mL) | 237 ×10⁻⁶ cm/s | 9.47 | 11 | 12.2 | 0.598 µM
CCC(CC)c1ccc2c(NCCCNCc3ccco3)ccnc2c1 | 4.3 µM | 6.76 µM | 50.1 | 4.2 µM (≈ 1.48 µg/mL) | 23 ×10⁻⁶ cm/s | 9.47 | 78.7 | 1.6 | 0.086 µM
c1cc(NCCCNCc2ccc3c(c2)OCO3)c2ccc(Cc3ccc4c(c3)OCO4)cc2n1 | 0.027 µM | 4.79 µM | 1 | 32 µM (≈ 15 µg/mL) | 237 ×10⁻⁶ cm/s | 9.47 | 185 | 178.8 | 0.026 µM
c1ccc(Oc2ccc3c(NCCCNCc4ccco4)ccnc3c2)cc1 | 5.97 µM | 15.2 µM | 19 | 14.5 µM (≈ 5.42 µg/mL) | 317 ×10⁻⁶ cm/s | 9.28 | 48 | 3 | 0.314 µM
COc1ccc(Oc2ccc3c(NCCCNCc4ccco4)ccnc3c2)cc1 | 0.02 µM | 5.3 µM | 5.6 | 14.5 µM (≈ 5.85 µg/mL) | 317 ×10⁻⁶ cm/s | 9.28 | 1479 | 265 | 0.004 µM
CC(C)(C)c1ccc(-c2ccc3c(NCCCNCc4ccco4)ccnc3c2)cc1 | 0.325 µM | 3.15 µM | 0.5 | 32 µM (≈ 13.2 µg/mL) | 237 ×10⁻⁶ cm/s | 9.47 | 4.5 | 9.7 | 0.704 µM
COc1cccc(CNCCCNc2ccnc3cc(-c4ccccc4)ccc23)c1O | 1.94 µM | 3.21 µM | 212.7 | 32 µM (≈ 13.2 µg/mL) | 237 ×10⁻⁶ cm/s | 9.47 | 353 | 1.7 | 0.009 µM
COc1ccccc1Oc1ccc2c(NCCCNCc3cccc(OC)c3O)ccnc2c1 | 5.7 µM | 11.2 µM | 626.4 | 14.5 µM (≈ 6.66 µg/mL) | 317 ×10⁻⁶ cm/s | 9.28 | 1227 | 2 | 0.009 µM
CC(C)CCc1ccc2c(NCCCNCc3ccc4c(c3)OCO4)ccnc2c1 | 0.206 µM | 2.8 µM | 7.6 | 4.2 µM (≈ 1.7 µg/mL) | 23 ×10⁻⁶ cm/s | 9.47 | 103.1 | 13.5 | 0.027 µM
FC(F)(F)c1cccc(Cc2ccc3c(NCCCNCc4ccco4)ccnc3c2)c1 | 0.743 µM | 3.19 µM | 13.2 | 4.2 µM (≈ 1.85 µg/mL) | 23 ×10⁻⁶ cm/s | 9.47 | 56.7 | 4.3 | 0.056 µM
CCC(CC)c1ccc2c(NCCCNCc3ccc4c(c3)OCO4)ccnc2c1 | 1.06 µM | 6.35 µM | 39.5 | 4.2 µM (≈ 1.7 µg/mL) | 23 ×10⁻⁶ cm/s | 9.47 | 235.1 | 6 | 0.027 µM
COc1ccc(F)cc1CNCCCNc1ccnc2cc(CCC(C)C)ccc12 | 0.36 µM | 0.89 µM | 3.1 | 4.2 µM (≈ 1.72 µg/mL) | 23 ×10⁻⁶ cm/s | 9.47 | 7.7 | 2.5 | 0.116 µM
Fc1ccc(Cc2ccc3c(NCCCNCc4ccco4)ccnc3c2)c(Cl)c1 | 1.22 µM | 5.73 µM | 62.1 | 4.2 µM (≈ 1.78 µg/mL) | 23 ×10⁻⁶ cm/s | 9.47 | 290.8 | 4.7 | 0.02 µM
Clc1ccc(Oc2ccc3c(NCCCNCc4ccc5c(c4)OCO5)ccnc3c2)cc1 | 0.32 µM | 7.2 µM | 8.4 | 14.5 µM (≈ 6.7 µg/mL) | 317 ×10⁻⁶ cm/s | 9.28 | 189 | 22 | 0.038 µM
COc1cccc(CNCCCNc2ccnc3cc(Cc4ccccc4)ccc23)c1O | 6.97 µM | 5.72 µM | 400.6 | 4.2 µM (≈ 1.8 µg/mL) | 23 ×10⁻⁶ cm/s | 9.47 | 328.6 | 0.8 | 0.017 µM
COc1ccc(-c2ccc3c(NCCCNCc4ccc5c(c4)OCO5)ccnc3c2)cc1 | 0.026 µM | 5.63 µM | 0.9 | 32 µM (≈ 14.1 µg/mL) | 237 ×10⁻⁶ cm/s | 9.47 | 192.9 | 218.3 | 0.029 µM
COc1ccc(-c2ccc3c(NCCCNCc4cccc(OC)c4O)ccnc3c2)cc1 | 0.078 µM | 1.6 µM | 6 | 32 µM (≈ 14.2 µg/mL) | 237 ×10⁻⁶ cm/s | 9.47 | 122.9 | 20.6 | 0.013 µM
COc1cccc(CNCCCNc2ccnc3cc(C4CCCCC4)ccc23)c1O | 16 µM | 1.08 µM | 864.9 | 4.2 µM (≈ 1.76 µg/mL) | 23 ×10⁻⁶ cm/s | 9.47 | 58.1 | 0.1 | 0.019 µM
